OX1R antag-1 – OX1R (human) antagonism | O43613 | OX1R-expressing cells, FRET antagonist read-out | inhibition, % at 6.6 µM | 330,000 tested, 1.8% active | AID 485270; in the data active = inhibition mostly above about 38%, no sharp cut-off; inactive = mostly below about 40%
zfTRPN1 agonist – zebrafish TRPN1 (NompC) channel agonism; 220,000 tested, 0.18% active; HEK293 zebrafish TRPN1-YFP, Fluo-8 calcium fluorescence; 100% = response to 87 µM carbachol; activation, % at 3 µM;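 active = activation above its plate's cutoff, the mean activation of test wells on that plate plus 3 SD, cut at about 19% in these data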
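Control set: carbachol 87 µM as high control, DMSO as low control; system: HEK293 stable line with zebrafish TRPN1-YFP; read-out: % activation versus carbachol response; detection: intracellular calcium fluorescence with Fluo-8; doses: single test compound dose, 3 µM nominal, 0.3% DMSO; schedule: dye 1 h 37 °C plus 30 min RT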
TRPML3 ag – activates the human TRPML3 channel. activation, % at 3 µM. 220,000 tested, 0.29% active. Q8TDD5. AID 1448. HEK293 TRPML3-YFP, Fluo-8 calcium fluorescence; 100% = the carbachol control signal;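 active = activation above its plate's cutoff, the mean activation of the plate's test wells plus 3 SD, cut at about 12% in these data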
Target sequence (Q8TDD5 whole entry, looked up): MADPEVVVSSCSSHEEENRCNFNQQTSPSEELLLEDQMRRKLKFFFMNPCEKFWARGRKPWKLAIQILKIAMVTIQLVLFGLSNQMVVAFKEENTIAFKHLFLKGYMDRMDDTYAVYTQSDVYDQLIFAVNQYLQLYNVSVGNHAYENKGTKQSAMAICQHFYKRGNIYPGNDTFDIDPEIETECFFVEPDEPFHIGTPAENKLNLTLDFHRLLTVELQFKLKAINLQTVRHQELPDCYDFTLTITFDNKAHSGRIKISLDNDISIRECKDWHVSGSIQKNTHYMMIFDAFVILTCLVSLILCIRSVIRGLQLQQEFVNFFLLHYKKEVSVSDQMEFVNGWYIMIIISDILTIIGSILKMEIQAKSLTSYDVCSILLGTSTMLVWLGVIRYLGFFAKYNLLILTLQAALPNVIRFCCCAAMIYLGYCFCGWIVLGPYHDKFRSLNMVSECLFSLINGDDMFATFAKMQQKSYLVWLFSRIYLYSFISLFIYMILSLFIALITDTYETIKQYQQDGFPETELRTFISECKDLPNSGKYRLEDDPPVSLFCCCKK
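system = HEK293 cells stably carrying human TRPML3-YFP | doses = one concentration, 3 µM nominal, 0.3% DMSO | timing = dye loading 1 h 37 °C then 30 min ambient, 125 s read | detection = Fluo-8 calcium dye fluorescence, ex 470-495, em 515-575 nm | benchmarks = high control carbachol 87 µM, low control DMSO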
OX1R antag-2 – human HCRTR1 antagonism. O43613. CHO/OX1R cells, Fluo-8 calcium fluorescence, orexin A. 330,000 tested, 0.43% active. AID 434989. inhibition, % at 5 µM;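 active = inhibition above its plate's threshold, mean inhibition of all tested compounds on the plate plus 3 SD, cut at about 37% in these data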
CHO parental Ca – signal in parental CHO cells, OX1R antagonist counter-screen. parental CHO-K1, ATP-induced calcium, Fluo-8 fluorescence. inhibition, % at 5.6 µM. 330,000 tested, 0.63% active;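 active = inhibition above that plate's mean sample inhibition plus 3 SD, cut at about 26% in these data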
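Material: parental CHO cells / Compound: single nominal dose of 5.6 µM per compound / Signal: Fluo-8 fluorescence / Replicates: singlicate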
OX1R Fluo8 conf – OX1R (human) antagonism, confirmed. CHO/OX1R cells, orexin A calcium Fluo-8 fluorescence. inhibition, % at 5 µM. shares compounds with OX1R antag-2. 1,100 tested, 38% active; in the data active = inhibition above about 29%
CHO Ca triplic – signal in parental CHO cells, OX1R antagonist counter-screen. shares compounds with OX1R antag-2. parental CHO-K1, ATP-induced calcium, Fluo-8 fluorescence. inhibition, % at 5.6 µM. 1,100 tested, 9.3% active;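 active = inhibition above a per-plate limit, the mean inhibition of that plate's test compounds plus 3 SD, cut at about 25% in these data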
Each line names hits and unclear results; the compound was inactive in the other large screens (follow-up assays come after a bar, where shown). Shown are actives, neighbours in structure and some others; about 2.5% of the full set was active somewhere.

COc1cc(/C=C2\SC(=S)N(NC(=O)c3cccnc3)C2=O)ccc1O	none
CC(C)(C)c1ccccc1OCC(=O)Nc1ccccc1C(=O)NCc1cccnc1	OX1R antag-2 43 (no result: zfTRPN1 agonist, TRPML3 ag) | OX1R Fluo8 conf inactive | CHO Ca triplic inactive
Cn1c(SCc2ccc(F)cc2Cl)nc2ccccc2c1=O	none (no result: zfTRPN1 agonist, TRPML3 ag) | OX1R Fluo8 conf inactive | CHO Ca triplic inactive
CC(=O)Nc1cccc(C(=O)NNC(=O)c2n[nH]c(=O)c3ccccc23)c1	none (no result: zfTRPN1 agonist, TRPML3 ag)
Cc1coc2c(C)c3oc(=O)c(CC(=O)N[C@@H](CC(C)C)C(=O)O)c(C)c3cc12	none (no result: zfTRPN1 agonist, TRPML3 ag)
COc1ccc(N2CCN(C(=O)CSc3ccc([N+](=O)[O-])cc3)CC2)cc1	none | OX1R Fluo8 conf inactive | CHO Ca triplic inactive
CC(C)C[C@@H](CO)N1CCN(Cc2cccnc2)CCC1=O	none (no result: zfTRPN1 agonist, TRPML3 ag)
CCOC(=O)C1=CC[C@@H](c2cccc(C)c2)N(S(=O)(=O)c2ccc(C)cc2)[C@H]1C(=O)OCC	none (no result: zfTRPN1 agonist, TRPML3 ag) | OX1R Fluo8 conf inactive | CHO Ca triplic inactive
CCC(Cc1ccccc1)NC(=O)C1CCN(c2nn3c(=O)cc(C)nc3s2)CC1 (stereo not given)	none (no result: zfTRPN1 agonist, TRPML3 ag)
CC1CCCN(S(=O)(=O)c2ccc(NC(=O)CN3CCN(C)CC3)cc2)C1 (stereo not given)	none
COC(=O)Cn1cnc2scc(-c3ccc(C)cc3)c2c1=O	none (no result: zfTRPN1 agonist, TRPML3 ag)
Cc1cc2c(cc1S(=O)(=O)N1CCCC1)n(C)c(=O)c(=O)n2C	none (no result: zfTRPN1 agonist, TRPML3 ag)
Cc1ccc(C(C(=O)NC2CCCCC2)N2CCC3(CC2)OCCO3)cc1 (stereo not given)	none
CSc1ccc(CN(C)C(=O)c2cccc(S(=O)(=O)NCc3ccccc3)c2)cc1	OX1R antag-2 40 (no result: zfTRPN1 agonist, TRPML3 ag) | OX1R Fluo8 conf inactive | CHO Ca triplic inactive
CC(NS(=O)(=O)c1cccc(Cl)c1)C(=O)Nc1ccc(-c2nc3ccccc3s2)cc1 (stereo not given)	none | OX1R Fluo8 conf inactive | CHO Ca triplic inactive
OC(CN1CCCCC1)Cn1c2ccccc2c2cc(Br)ccc21 (stereo not given)	none (no result: zfTRPN1 agonist, TRPML3 ag) | OX1R Fluo8 conf inactive | CHO Ca triplic inactive
COC(=O)CNC(=O)C(NC(=O)OCc1ccccc1)C(C)C (stereo not given)	none | OX1R Fluo8 conf inactive | CHO Ca triplic inactive
CC1=C(C(=O)OCC2CCCO2)C(c2ccc(C)cc2)C2=C(CC(C)(C)CC2=O)N1 (stereo not given)	none
Cc1csc2c(N3CCN(C(=O)NC(C)(C)C)CC3)ncnc12	none
O=C(OCc1ccc([N+](=O)[O-])cc1)C1CC(=O)N(CCc2ccccc2)C1 (stereo not given)	none (no result: zfTRPN1 agonist, TRPML3 ag)
N#Cc1cc(N2CCCCC2)c([N+](=O)[O-])cc1C#N	none
O=C(CN(c1cccc([N+](=O)[O-])c1)S(=O)(=O)c1ccccc1)N(Cc1ccccc1)Cc1ccccc1	none | OX1R Fluo8 conf inactive | CHO Ca triplic inactive
COc1ccc(N(CC(=O)NCc2ccc(C)cc2)S(=O)(=O)c2ccccc2[N+](=O)[O-])c(OC)c1	none
Cc1cc([N+](=O)[O-])ccc1NCc1ccccc1	OX1R antag-2 50 | OX1R Fluo8 conf inactive | CHO Ca triplic inactive
CCOC(=O)C1=CC[C@@H](c2ccccc2Cl)N(S(=O)(=O)c2ccc(C)cc2)[C@H]1C(=O)OCC	OX1R antag-2 60 (no result: zfTRPN1 agonist, TRPML3 ag) | OX1R Fluo8 conf inactive | CHO Ca triplic inactive
CC(=O)c1ccc(OCc2cc(C(=O)N(C)CCOc3ccc(C)cc3)no2)cc1	none (no result: zfTRPN1 agonist, TRPML3 ag) | OX1R Fluo8 conf inactive | CHO Ca triplic inactive
CCOC(=O)C1CCN(C(=O)CSCc2nc(-c3ccc(OCC)cc3)oc2C)CC1	none | OX1R Fluo8 conf inactive | CHO Ca triplic inactive
O=C(CC1SC(=NCC2CCCO2)NC1=O)Nc1cc([N+](=O)[O-])ccc1Cl (stereo not given)	none
CSc1nc2ccc(NC(=O)c3ccco3)cc2s1	none
O=C(NCCc1ccco1)C(=O)NCC1OCCCN1S(=O)(=O)c1ccc(F)cc1 (stereo not given)	none (no result: zfTRPN1 agonist, TRPML3 ag)
COc1ccc(CCN2CC(C(=O)N3CCSCC3)CCC2=O)cc1 (stereo not given)	none (no result: zfTRPN1 agonist, TRPML3 ag)
COc1ccc(CCC(=O)NCc2ccccc2OC)cc1	none (no result: zfTRPN1 agonist, TRPML3 ag) | OX1R Fluo8 conf inactive | CHO Ca triplic inactive
O=C(COC(=O)c1cccs1)c1ccc2ccccc2c1	none | OX1R Fluo8 conf inactive | CHO Ca triplic inactive
O=C(COC(=O)c1cnccn1)c1ccc(Cl)cc1	none
Cn1c(SCC(=O)Nc2sccc2C(N)=O)nc2ccccc2c1=O	none (no result: zfTRPN1 agonist, TRPML3 ag) | OX1R Fluo8 conf inactive | CHO Ca triplic inactive
